Test results from ChEMBL document CHEMBL4342478, “Discovery of Potent N-Ethylurea Pyrazole Derivatives as Dual Inhibitors of Trypanosoma brucei and Trypanosoma cruzi” (ACS Med Chem Lett, 2020).
Activity calls are given as the source filed them. The calls are words filed in the database; no cut-off is given here.

What was measured:
[1] = Toxicity in BALB/c mouse infected with Trypanosoma cruzi Brazil trypomastigotes expressing firefly luciferase assessed as body weight loss at 50 mg/kg, po via gavage twice daily at 30 mins after administration with 50 mg/kg, ip CYP inhibitor, 1-aminobenzotriazole twice daily; assay type: organism-based; conditions: in vivo, 0.5 h
Method in brief: (§1)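 Acutely infected BALB/c mice carried luciferase-expressing T. cruzi Brazil strain. Mice received oral gavage twice daily of 50 mg/kg test article in PBS with 2% methylcellulose and 0.5% Tween 80. Each dose followed ip 1-aminobenzotriazole 50 mg/kg by 30 min.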

[2] = Half life in human liver microsomes; assay type: ADME, Microsome
Plasmodium falciparum = test: Antiplasmodial activity against erythrocytic stage of Plasmodium falciparum after 48 hrs by [3H]-hypoxanthine incorporation assay; assay type: functional, organism-based
Trypanosoma cruzi [3] = test: Antitrypanosomal activity against Trypanosoma cruzi infected in rat H9C2 cells by DRAQ5 DNA dye based imaging analysis; assay type: functional, organism-based
Method in brief: (§2)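 IC50 values are the mean of two independent experiments. The T. b. brucei assay uses free parasites. The T. cruzi assay uses intracellular parasites in H9c2 host cells.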

[4] = Selectivity index, ratio of IC50 for human HEK293 cells incubated for 69 hrs by resazurin dye based fluorescence analysis to IC50 for antitrypanosomal activity against Trypanosoma brucei brucei BS427; assay type: toxicity; conditions: read-out: Ratio IC50
[5] = tested on: Trypanosoma brucei brucei; test: Antitrypanosomal activity against Trypanosoma brucei brucei BS427 after 48 hrs by resazurin dye based fluorescence assay; assay type: functional, organism-based; conditions: Trypanosoma brucei, BS427, 48 h; read-out: IC50; method in brief: as §2
Leishmania donovani = test: AntiLeishmanial activity against amastigote form of Leishmania donovani MHOM/ET/67/L82 after 72 hrs by Alamar blue dye based fluorometric analysis; assay type: functional, organism-based
Trypanosoma cruzi [6] = test: Antitrypanosomal activity against Trypanosoma cruzi Brazil trypomastigotes expressing firefly luciferase infected in BALB/c mouse assessed as reduction in parasitemia at 50 mg/kg, po via gavage twice daily at 30 mins after administration with 50 mg/kg, ip CYP inhibitor, 1-aminobenzotriazole twice daily and measured after 6 days by bioluminescence assay; assay type: functional, organism-based
Method in brief: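 BALB/c mice were infected with trypomastigotes of a transgenic T. cruzi Brazil strain expressing firefly luciferase. Treatment was by oral gavage twice daily: vehicle (PBS with 2% methylcellulose and 0.5% Tween 80), or 50 mg/kg test article given 30 min after ip 1-aminobenzotriazole 50 mg/kg. Benznidazole 30 mg/kg was given by oral gavage once daily. Parasite load was measured by bioluminescence imaging at treatment day 0 (3 days post infection) and day 6.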

[7] = Metabolic stability in human liver microsomes; assay type: ADME, Microsome
[8] = Metabolic stability in mouse liver microsomes; assay type: ADME, Microsome
Trypanosoma cruzi [9] = test: Antitrypanosomal activity against Trypanosoma cruzi Tulahuen C2C4 trypomastigotes infected in rat L6 cells after 96 hrs by photometric analysis; assay type: functional, organism-based
[10] = Selectivity index, ratio of cytotoxicity against rat H9C2 cells to IC50 for antitrypanosomal activity against Trypanosoma cruzi infected in rat H9C2 cells; assay type: toxicity, cell-based; conditions: read-out: Selectivity Index
[11] = Toxicity in BALB/c mouse infected with Trypanosoma cruzi Brazil trypomastigotes expressing firefly luciferase assessed as lethargy at 50 mg/kg, po via gavage twice daily at 30 mins after administration with 50 mg/kg, ip CYP inhibitor, 1-aminobenzotriazole twice daily; assay type: organism-based; conditions: in vivo, 0.5 h; method in brief: as §1
Trypanosoma cruzi [12] = test: Trypanosomacidal activity against Trypanosoma cruzi strain Y trypomastigotes assessed as reduction in number of infected cells at 0.078 uM measured for 24 to 96 hrs by Hoechst 33342 staining based fluorescence imaging assay relative to benznidazole; assay type: functional
Method in brief: (§3)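 Time-to-kill assay against intracellular T. cruzi, with test article at 0.312 or 0.078 μM. Controls were benznidazole 20 μM, posaconazole 0.04 μM and DMSO. The number of infected host cells was tracked over time after drug addition.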

Trypanosoma cruzi [13] = test: Trypanosomacidal activity against Trypanosoma cruzi strain Y trypomastigotes assessed as reduction in number of infected cells at 0.078 uM measured within first 24 hrs by Hoechst 33342 staining based fluorescence imaging assay; assay type: functional, organism-based; method in brief: as §3
[14] = Kinetic solubility of compound at pH 2 to 6.5 by nephelometry; assay type: physicochemical; conditions: buffer, read-out: Kinetic_solubility
[15] = tested on: Trypanosoma brucei rhodesiense; test: Antitrypanosomal activity against blood stream form of Trypanosoma brucei rhodesiense STIB900 after 72 hrs by Alamar blue based fluorometric assay; assay type: functional, organism-based

half-life [2]: 23 min
IC50 (Trypanosoma cruzi [3]): 16 nM
IC50 [5]: 9 nM
Stability [7]: Stable
Stability [8]: Stable
solubility kinetic [14]: > 20 µg/mL
Compound: O=C(NCCn1ccc(-c2ccc(F)c(F)c2)n1)N1CC[C@H](F)C1
Activity [1]: Toxic
Activity (Plasmodium falciparum): Active
selectivity ratio at 69 h [4]: 8650
Activity (Leishmania donovani): Active
Activity (Trypanosoma cruzi [6]): Active
Activity (Trypanosoma cruzi [9]): Active
selectivity ratio [10]: 588 to 3160
Activity [11]: Toxic
fold change (FC) (Trypanosoma cruzi [12]): 36
Activity (Trypanosoma cruzi [13]): Active
Activity [15]: Active
